Experiments:
[1] = tested on: Nucleic Acid; assay: Ratio of drug level in hypothalamus to cerebellum in rat after 120 mins; format: ADME, tissue-based; details: in vivo, 2 h
Summary of the method: (§1)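 Rats, 3 per group, given ¹⁸F tracer (10–100 μCi, 0.2 ml sterile water with 1 mg/mL BSA) into the femoral vein under isoflurane. Brain regions, including hypothalamus, striatum and cerebellum, dissected, weighed and counted. % dose/g calculated against a 1% diluted aliquot of the dose. Region/cerebellum ratio is region %dose/g divided by cerebellum %dose/g. SD of the ratio propagated from both means and SDs.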

[2] = tested on: Lung; assay: Biodistribution in iv dosed rat lungs after 30 mins; format: ADME, organism-based; details: in vivo, 0.5 h
Summary of the method: (§2)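 [18F]-labeled tracer was given to rats under isoflurane anesthesia: 0.2 ml sterile water with 1 mg/mL BSA and 10–100 μCi, into the femoral vein. Three rats per group. Animals were killed by cervical dislocation under anesthesia at the stated time. Organs were removed, weighed and counted. Uptake was calculated as percent dose against a 1% aliquot of the injected dose counted alongside.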

[3] = tested on: Brain; assay: Biodistribution in iv dosed rat brain after 30 mins; format: ADME, organism-based; details: in vivo, 0.5 h; summary of the method: as §2
[4] = tested on: Nucleic Acid; assay: Ratio of drug level in hypothalamus to cerebellum in rat after 30 mins; format: ADME, tissue-based; details: in vivo, 0.5 h; summary of the method: as §1
[5] = tested on: Zone of skin; assay: Biodistribution in iv dosed rat skin after 2 mins; format: ADME, organism-based; details: in vivo
[6] = tested on: Zone of skin; assay: Biodistribution in iv dosed rat skin after 30 mins; format: ADME, organism-based; details: in vivo, 0.5 h
Summary of the method: (§3)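 Rats, 3 per group, under isoflurane. ¹⁸F tracer (10–100 μCi) in 0.2 ml sterile water with 1 mg/mL BSA injected into the femoral vein. Killed by cervical dislocation under anesthesia at the stated time. Organs removed, weighed and counted. % dose/organ calculated against counts of a 1% diluted aliquot of the injected dose.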

[7] = tested on: Zone of skin; assay: Biodistribution in iv dosed rat skin after 60 mins; format: ADME, organism-based; details: in vivo, 1 h
[8] = tested on: Zone of skin; assay: Biodistribution in iv dosed rat skin after 120 mins; format: ADME, organism-based; details: in vivo, 2 h; summary of the method: as §3
[9] = tested on: Zone of skin; assay: Biodistribution in iv dosed rat skin after 240 mins; format: ADME, organism-based; details: in vivo, 4 h
[10] = tested on: Blood; assay: Biodistribution in iv dosed rat blood after 2 mins; format: ADME, organism-based; details: in vivo; summary of the method: as §2
[11] = tested on: Blood; assay: Biodistribution in iv dosed rat blood after 60 mins; format: ADME, organism-based; details: in vivo, 1 h; summary of the method: as §2
[12] = tested on: Blood; assay: Biodistribution in iv dosed rat blood after 120 mins; format: ADME, organism-based; details: in vivo, 2 h; summary of the method: as §2
[13] = tested on: Heart; assay: Biodistribution in iv dosed rat heart after 2 mins; format: ADME, organism-based; details: in vivo; summary of the method: as §2
[14] = tested on: Heart; assay: Biodistribution in iv dosed rat heart after 30 mins; format: ADME, organism-based; details: in vivo, 0.5 h; summary of the method: as §2
[15] = tested on: Heart; assay: Biodistribution in iv dosed rat heart after 60 mins; format: ADME, organism-based; details: in vivo, 1 h; summary of the method: as §2
[16] = tested on: Heart; assay: Biodistribution in iv dosed rat heart after 120 mins; format: ADME, organism-based; details: in vivo, 2 h; summary of the method: as §2
[17] = tested on: Heart; assay: Biodistribution in iv dosed rat heart after 240 mins; format: ADME, organism-based; details: in vivo, 4 h; summary of the method: as §2
[18] = tested on: Lung; assay: Biodistribution in iv dosed rat lungs after 2 mins; format: ADME, organism-based; details: in vivo; summary of the method: as §2
[19] = tested on: Lung; assay: Biodistribution in iv dosed rat lungs after 60 mins; format: ADME, organism-based; details: in vivo, 1 h; summary of the method: as §2
[20] = tested on: Liver; assay: Biodistribution in iv dosed rat liver after 2 mins; format: ADME, organism-based; details: in vivo; summary of the method: as §2
[21] = tested on: Liver; assay: Biodistribution in iv dosed rat liver after 30 mins; format: ADME, organism-based; details: in vivo, 0.5 h; summary of the method: as §2
[22] = tested on: Liver; assay: Biodistribution in iv dosed rat liver after 60 mins; format: ADME, organism-based; details: in vivo, 1 h; summary of the method: as §2
[23] = tested on: Liver; assay: Biodistribution in iv dosed rat liver after 240 mins; format: ADME, organism-based; details: in vivo, 4 h; summary of the method: as §2
[24] = tested on: Spleen; assay: Biodistribution in iv dosed rat spleen after 30 mins; format: ADME, organism-based; details: in vivo, 0.5 h; summary of the method: as §3
[25] = tested on: Spleen; assay: Biodistribution in iv dosed rat spleen after 60 mins; format: ADME, organism-based; details: in vivo, 1 h
[26] = tested on: Spleen; assay: Biodistribution in iv dosed rat spleen after 120 mins; format: ADME, organism-based; details: in vivo, 2 h; summary of the method: as §3
[27] = tested on: Kidney; assay: Biodistribution in iv dosed rat kidney after 30 mins; format: ADME, organism-based; details: in vivo, 0.5 h; summary of the method: as §2
[28] = tested on: Kidney; assay: Biodistribution in iv dosed rat kidney after 60 mins; format: ADME, organism-based; details: in vivo, 1 h; summary of the method: as §2
[29] = tested on: Kidney; assay: Biodistribution in iv dosed rat kidney after 120 mins; format: ADME, organism-based; details: in vivo, 2 h; summary of the method: as §2
[30] = tested on: Kidney; assay: Biodistribution in iv dosed rat kidney after 240 mins; format: ADME, organism-based; details: in vivo, 4 h; summary of the method: as §2
[31] = tested on: Muscle tissue; assay: Biodistribution in iv dosed rat muscle after 2 mins; format: ADME, organism-based; details: in vivo; summary of the method: as §2
[32] = tested on: Muscle tissue; assay: Biodistribution in iv dosed rat muscle after 60 mins; format: ADME, organism-based; details: in vivo, 1 h; summary of the method: as §2
[33] = tested on: Muscle tissue; assay: Biodistribution in iv dosed rat muscle after 120 mins; format: ADME, organism-based; details: in vivo, 2 h; summary of the method: as §2
[34] = tested on: Bone; assay: Biodistribution in iv dosed rat bone after 2 mins; format: ADME, organism-based, Bone element; details: in vivo; summary of the method: as §2
[35] = tested on: Bone; assay: Biodistribution in iv dosed rat bone after 30 mins; format: ADME, organism-based, Bone element; details: in vivo, 0.5 h; summary of the method: as §2
[36] = tested on: Bone; assay: Biodistribution in iv dosed rat bone after 60 mins; format: ADME, organism-based, Bone element; details: in vivo, 1 h; summary of the method: as §2
[37] = tested on: Bone; assay: Biodistribution in iv dosed rat bone after 120 mins; format: ADME, organism-based, Bone element; details: in vivo, 2 h; summary of the method: as §2
[38] = tested on: Bone; assay: Biodistribution in iv dosed rat bone after 240 mins; format: ADME, organism-based, Bone element; details: in vivo, 4 h; summary of the method: as §2
[39] = tested on: Brain; assay: Biodistribution in iv dosed rat brain after 60 mins; format: ADME, organism-based; details: in vivo, 1 h; summary of the method: as §2
[40] = tested on: Cortex; assay: Biodistribution in iv dosed rat cortex assessed as radioactivity after 240 mins; format: ADME, organism-based; details: in vivo, 4 h
Summary of the method: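 Rats received the [18F] tracer under isoflurane anesthesia: 0.2 ml sterile water with 1 mg/mL BSA and 10–100 μCi, into the femoral vein. Three rats per group. After cervical dislocation under anesthesia, the cortex was dissected, weighed and gamma-counted. Percent dose/g was calculated against a 100-fold diluted aliquot of the injected dose.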

[41] = tested on: Striatum; assay: Biodistribution in iv dosed rat striatum assessed as radioactivity after 2 mins; format: ADME, organism-based; details: in vivo
[42] = tested on: Striatum; assay: Biodistribution in iv dosed rat striatum assessed as radioactivity after 60 mins; format: ADME, organism-based; details: in vivo, 1 h
[43] = tested on: Striatum; assay: Biodistribution in iv dosed rat striatum assessed as radioactivity after 120 mins; format: ADME, organism-based; details: in vivo, 2 h
[44] = tested on: Striatum; assay: Biodistribution in iv dosed rat striatum assessed as radioactivity after 240 mins; format: ADME, organism-based; details: in vivo, 4 h
[45] = tested on: Nucleic Acid; assay: Ratio of drug level in hypothalamus to cerebellum in rat assessed as radioactivity after 60 mins; format: ADME, tissue-based; details: in vivo, 1 h
[46] = tested on: Nucleic Acid; assay: Ratio of drug level in hypothalamus to cerebellum in rat assessed as radioactivity after 240 mins; format: ADME, tissue-based; details: in vivo, 4 h
[47] = tested on: Nucleic Acid; assay: Ratio of drug level in hippocampus to cerebellum in rat assessed as radioactivity after 2 mins; format: ADME, tissue-based; details: in vivo
[48] = tested on: Nucleic Acid; assay: Ratio of drug level in hippocampus to cerebellum in rat assessed as radioactivity after 30 mins; format: ADME, tissue-based; details: in vivo, 0.5 h
Summary of the method: (§4)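 Groups of three normal rats under isoflurane received the [18F] tracer (10–100 μCi in 0.2 ml sterile water containing 1 mg/mL BSA) into the femoral vein. They were killed by cervical dislocation under anesthesia at the stated time. Cortex, striatum, hippocampus, hypothalamus and cerebellum were dissected, weighed and gamma-counted. %dose/g was set against a 100-fold diluted dose aliquot, and each region was divided by cerebellum.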

[49] = tested on: Nucleic Acid; assay: Ratio of drug level in hippocampus to cerebellum in rat assessed as radioactivity after 60 mins; format: ADME, tissue-based; details: in vivo, 1 h
[50] = tested on: Nucleic Acid; assay: Ratio of drug level in hippocampus to cerebellum in rat assessed as radioactivity after 120 mins; format: ADME, tissue-based; details: in vivo, 2 h; summary of the method: as §4
[51] = tested on: Nucleic Acid; assay: Ratio of drug level in cortex to cerebellum in rat assessed as radioactivity after 30 mins; format: ADME, tissue-based; details: in vivo, 0.5 h; summary of the method: as §4
[52] = tested on: Nucleic Acid; assay: Ratio of drug level in cortex to cerebellum in rat assessed as radioactivity after 60 mins; format: ADME, tissue-based; details: in vivo, 1 h
[53] = tested on: Nucleic Acid; assay: Ratio of drug level in cortex to cerebellum in rat assessed as radioactivity after 120 mins; format: ADME, tissue-based; details: in vivo, 2 h; summary of the method: as §4
[54] = tested on: Nucleic Acid; assay: Ratio of drug level in cortex to cerebellum in rat assessed as radioactivity after 240 mins; format: ADME, tissue-based; details: in vivo, 4 h
[55] = tested on: Nucleic Acid; assay: Ratio of drug level in striatum to cerebellum in rat assessed as radioactivity after 2 mins; format: ADME, tissue-based; details: in vivo
[56] = tested on: Nucleic Acid; assay: Ratio of drug level in striatum to cerebellum in rat assessed as radioactivity after 30 mins; format: ADME, tissue-based; details: in vivo, 0.5 h; summary of the method: as §4
[57] = tested on: Nucleic Acid; assay: Ratio of drug level in striatum to cerebellum in rat assessed as radioactivity after 120 mins; format: ADME, tissue-based; details: in vivo, 2 h; summary of the method: as §4
[58] = tested on: Lung; assay: Biodistribution in iv dosed rat lungs after 240 mins; format: ADME, organism-based; details: in vivo, 4 h; summary of the method: as §2
[59] = Partition coefficient, log P at pH 7.4; format: physicochemical; details: octanol/water

CN(C)Cc1cc(OCC[18F])ccc1Sc1ccc(Br)cc1N
Ratio [1]: 3.7 | Drug uptake [2]: 4.63 %ID | Drug uptake [3]: 1.88 %ID | Ratio [4]: 2.04 | Drug uptake [5]: 5.3 %ID | Drug uptake [6]: 7.06 %ID | Drug uptake [7]: 7.86 %ID | Drug uptake [8]: 7.07 %ID | Drug uptake [9]: 6.79 %ID | Drug uptake [10]: 4.67 %ID | Drug uptake [11]: 7.05 %ID | Drug uptake [12]: 6.19 %ID | Drug uptake [13]: 1.38 %ID | Drug uptake [14]: 0.23 %ID | Drug uptake [15]: 0.21 %ID | Drug uptake [16]: 0.19 %ID | Drug uptake [17]: 0.12 %ID | Drug uptake [18]: 10.3 %ID | Drug uptake [19]: 3.44 %ID | Drug uptake [20]: 11.1 %ID | Drug uptake [21]: 4.58 %ID | Drug uptake [22]: 3.45 %ID | Drug uptake [23]: 2.13 %ID | Drug uptake [24]: 0.7 %ID | Drug uptake [25]: 0.68 %ID | Drug uptake [26]: 0.54 %ID | Drug uptake [27]: 2.85 %ID | Drug uptake [28]: 2.44 %ID | Drug uptake [29]: 2 %ID | Drug uptake [30]: 1.53 %ID | Drug uptake [31]: 18.2 %ID | Drug uptake [32]: 15.5 %ID | Drug uptake [33]: 10.2 %ID | Drug uptake [34]: 9.88 %ID | Drug uptake [35]: 8.17 %ID | Drug uptake [36]: 8.53 %ID | Drug uptake [37]: 9.3 %ID | Drug uptake [38]: 12.5 %ID | Drug uptake [39]: 1.92 %ID | Drug uptake [40]: 0.82 % ID/g | Drug uptake [41]: 1.02 % ID/g | Drug uptake [42]: 1.27 % ID/g | Drug uptake [43]: 1.37 % ID/g | Drug uptake [44]: 0.98 % ID/g | Ratio [45]: 2.97 | Ratio [46]: 4.26 | Ratio [47]: 0.88 | Ratio [48]: 1.63 | Ratio [49]: 2.21 | Ratio [50]: 2.23 | Ratio [51]: 1.95 | Ratio [52]: 2.41 | Ratio [53]: 2.9 | Ratio [54]: 3.21 | Ratio [55]: 0.96 | Ratio [56]: 1.86 | Ratio [57]: 2.84 | Drug uptake [58]: 2.1 %ID | logD [59]: 2.52

— ChEMBL document CHEMBL1138354, “2-(2'-((dimethylamino)methyl)-4'-(fluoroalkoxy)-phenylthio)benzenamine derivatives as serotonin transporter imaging agents” (J Med Chem, 2007)
